# Screens deposited in PubChem BioAssay by several laboratories.
# Rows were chosen to be rich in hits. Some 2.4% of all compounds tested hit in one or more screens of this group.
# Rad51 HR inh = blocks human Rad51 in homologous recombination. Q06609. hRad51 DNA strand exchange, fluorescence dequenching. inhibition, % at 10 µM. hit rate 0.085% among 200,000;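 active means inhibition above 40% at the single screening dose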;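 further: 0% = DMSO control wells and 100% = blanks with heterologous ssDNA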
# Target sequence (Q06609 whole entry, looked up): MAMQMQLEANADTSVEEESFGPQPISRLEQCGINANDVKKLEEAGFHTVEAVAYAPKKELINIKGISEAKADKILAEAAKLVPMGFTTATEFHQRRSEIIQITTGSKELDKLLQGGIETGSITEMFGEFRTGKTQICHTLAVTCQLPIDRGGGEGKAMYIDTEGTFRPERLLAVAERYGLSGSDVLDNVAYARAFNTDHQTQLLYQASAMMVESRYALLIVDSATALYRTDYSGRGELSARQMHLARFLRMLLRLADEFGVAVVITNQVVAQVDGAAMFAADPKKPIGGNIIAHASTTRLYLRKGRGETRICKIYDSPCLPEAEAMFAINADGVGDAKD
#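 System: human Rad51 nucleoprotein filaments preassembled on unlabelled ssDNA. Reagent: labelled 47-mer dsDNA for strand exchange. Schedule: 30-min compound preincubation and 15-min exchange, both room temperature. Measured by: FRET fluorescence dequenching, excitation 485 nm, emission 520 nm. Read-out: Fluorescence-based percent inhibition, control- and blank-normalised. Benchmarks: plate controls and plate blanks.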
# Arbovirus inh = blocks arbovirus infection; arbovirus infection cell-based antiviral screen; inhibition, % at 10 µM; hit rate 0.37% among 200,000; in the data active means inhibition above about 30%
# Measles CPE = protection of cells from measles virus; protection (pct of control), % at 4 µM; hit rate 1.5% among 140,000; AID 841; Measles virus-infected cells, CPE protection, absorbance; in the data active means protection mostly above about 24%, no sharp cut-off; inactive means mostly below about 26%
# Yeast lifespan up = yeast lifespan extension. AID 775. hit rate 0.68% among 130,000. S. cerevisiae growth with nicotinamide, OD615; deaD strain in restrictive glucose medium. inhibition of the nicotinamide effect, % at 10 µM;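 active means inhibition above a set limit, placed 3 SD over the median of all compounds, cut at about 26% in these data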;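 further: 0% = nicotinamide-treated wells and 100% = cells grown without nicotinamide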
#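 Buffer or medium: CSMM-D glucose medium, restrictive; test system: modified budding yeast, DeaD strain; compound: single dose 10 µM compound, 0.25% DMSO; schedule: culture preincubation 4 h, compound exposure 48 h, both 30 °C; detection: optical density (absorbance) at 615 nm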
# Efa HMGR inh = inhibitors of class II HMG-CoA reductase from Enterococcus faecalis | purified E. faecalis HMGR, NADPH absorbance 340 nm kinetic | AID 1066 | hit rate 0.41% among 190,000 | inhibition, % at 10 µM;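 active means inhibition above a set limit, the median over all tested compounds plus 3 SD, cut at about 9.5% in these data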;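 further: enzyme runs in reverse so mevalonate oxidation gives rising NADPH absorbance; 0% = complete reaction with DMSO and 100% = background rate lacking mevalonate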
# BB579 growth dn = yeast BB579 growth reduction in restrictive medium; S. cerevisiae BB579 growth, OD615, 48 h; hit rate 0.51% among 140,000; inhibition, % at 10 µM;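 active means inhibition above a set limit, 3 SD over the mean compound inhibition, cut at about 44% in these data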
#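 System: Saccharomyces cerevisiae DeaD strain BB579, replicative lifespan model yeast. Buffer or medium: restrictive glucose-based CSMM-D medium. Doses: one dose, 10 µM compound with 0.25% DMSO. Timing: 4 h preincubation and 48 h exposure at 30 °C. Detection: turbidity as optical density at 615 nm. Benchmarks: amphotericin B 10 µg/mL, positive.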
# An asterisk follows results filed as active; i = inactive; / = no result given.
SMILES,Rad51 HR inh,Arbovirus inh,Measles CPE,Yeast lifespan up,Efa HMGR inh,BB579 growth dn
O=C1CN=CN=CN1c1ccc(Cl)cc1Cl,-1,-3,45*,-3,-3,-4
COc1ccc(N=Cc2c(O)[nH]c3ccccc23)cc1,-9,5,46*,-26,2,-25
CCCN1C(=O)c2ccc(C(=O)Nc3nccs3)cc2C1=O,5,2,10,-10,-4,-39
COc1ccc(NC(=O)Cn2cccc2)cc1Cl,-5,-10,41*,-11,11*,-60
COc1cc(CC(NC(C)=O)C(=O)NC2CCN(C(=O)C3CC3)CC2)cc(OC)c1 (configuration not stated),-1,1,/,/,9.6*,/
Cc1cc2nc(-c3ccc4c(c3)CCC4)ccn2n1,/,-3,/,/,-1,/
CC(C)CC1(C)N=C(c2ccccc2)C(=S)N1 (configuration not stated),7,4,/,/,3,/
Cc1nn(-c2ccccc2)c(Cl)c1/C=N/Nc1ccc(Cl)c(C(=O)O)c1,1,89*,19,-7,2,-39
Cc1oc2c(CN3CCCC3)c(O)ccc2c(=O)c1Oc1ccccc1Br,8,28,19*,-23,-3,-10
Cc1cc(NC(=O)c2cccs2)ncc1NC(=O)c1cccc(F)c1,8,0,/,/,-11,/
O=c1[nH]c2ccccc2c2nc3ccccn3c12,1,3,19,-26,2,80*
CC(C)c1nnc(SCC(=O)N2CCc3ccccc32)n1N,12,5,/,/,0,/
Cc1nn(-c2c(Cl)cc(Cl)cc2Cl)c(=O)c2ccccc12,/,1,23,49*,2,-6
C/C(O)=C\c1nc2ccccc2oc1=O,1,-10,28*,-4,-1,0
Cn1c(=O)[nH]c(=O)c2c1nc(N1CCCCCC1)n2CC(N)=O,-9,4,11,/,-2,-2
Cc1ccc(C2=[N+]([O-])C(C)(C)N(O)C2(C)C)cc1,3,-7,46*,7,-1,-35
COC(=O)c1oc2ccc(Br)cc2c1-n1cccc1,-2,-8,2,-3,-3,-11
c1ccc(-c2nnc(-c3ccco3)n2-c2ccccc2)cc1,-5,-4,24,-5,-2,-28
COc1cc(SC)ccc1C(=O)N(Cc1ccccc1)c1ccccn1,14,/,/,/,/,/
CCOC(=O)N/N=C\c1ccc([N+](=O)[O-])s1,26,1,/,/,11*,/
CNc1nc(SCc2ccc(C)cc2)nc2c1CCCC2,7,-3,57*,-11,-3,24
Cc1ccc(OCC(=O)NCCN2CCCC2)cc1,-1,0,14,-12,-3,-48
O=C(O)CCCCCN1C(=O)/C(=C\c2ccncc2)SC1=S,-7,13,13,52*,-1,-15
O=S(=O)(NCC(c1ccco1)N1CCOCC1)c1ccc(Cl)cc1 (configuration not stated),5,13,9,7,1,-58
COc1ccc(CN2CCC(CO)(Cc3ccccc3C(F)(F)F)CC2)c(F)c1,/,7,/,/,10*,/
SMILES,Rad51 HR inh,Arbovirus inh,Measles CPE,Yeast lifespan up,Efa HMGR inh,BB579 growth dn
CCOC(=O)CC1=NN(c2ccccc2)C(=O)/C1=C\c1ccc(OC)cc1OC,2,-1,7,51*,-1,-27
CCCOC(=O)CSc1nnc(-c2ccc(Cl)cc2Cl)o1,5,3,3,-7,1,-35
Cc1ccc(-c2nc(N)sc2-c2ccccc2)cc1C,11,6,3,-6,-2,79*
CCOC(=O)C1CCC(CNCc2ccccc2C)CC1 (configuration not stated),3,-15,/,/,9.8*,/
COc1ccc(N=Cc2c(O)ccc3ccccc23)cc1,i,-18,/,/,-5,/
N#CC1CC(c2ccccc2)=NN1c1ccccc1[N+](=O)[O-] (configuration not stated),-2,10,/,/,-6,/
CCOCCCNCc1cc(Br)ccc1OCc1ccccc1,4,15,16,7,-3,-20
Cn1nnc2cc(C(=O)N3CCN(c4ccccc4)CC3)ccc21,-1,6,43*,-13,2,-99
O=C(O)c1ccccc1SCC(=O)N1CCCCC1,-12,10,40*,-1,-6,-26
CCCC1=NN2C(=N)/C(=C\c3cc(C)n(Cc4ccccc4)c3C)C(=O)N=C2S1,11,/,/,/,/,/
O=S(=O)(c1ccc(Oc2ccc(Cl)cc2)c(S(=O)(=O)N2CCCCC2)c1)N1CCCCC1,1,38*,6,-16,-8,-10
O=c1cc(O)c2c(=O)n(-c3ccccc3)c3c(c2o1)CCCCC3,-2,-4,2,78*,-2,-56
CCOC(=O)c1c(C)[nH]c(C)c1C(=O)CSc1ncccn1,-3,9,6,-7,-9,6
O=C(NNC1=Nc2cccc3cccc1c23)c1ccccc1Br,-12,-6,6,38*,2,-35
CC(C)c1ccc2occ(-c3nn[nH]n3)c(=O)c2c1,4,-2,22,59*,-9,-27
CCCn1[nH]cc(SC)c(=O)c1=O,-4,-1,4,42*,-5,2
COc1cc(OC)cc(-c2nc3ccccc3c(=O)o2)c1,2,14,5,/,2,-20
CC(OC(=O)C1=Cc2ccccc2OC1)C(=O)NCc1ccco1 (configuration not stated),-3,2,/,/,-7,/
Cc1ccc(NC(=O)CSc2ncc3ccccn23)cc1,1,-1,/,/,-3,/
O=C(Nc1nnc(-c2ccc3c(c2)CCCC3)o1)c1ccc(Cl)cc1Cl,4,-20,10,-9,-10,-19
COn1c(SC(C)C)nc2ccccc2c1=O,4,-7,20,-27,-1,-32
COc1cccc(NC(=S)N(CCCN2CCOCC2)Cc2cn(C)c3ccccc23)c1,-10,-6,11,1,-3,-7
Nc1ccc2nc(-c3cccnc3)[nH]c2c1,-2,-6,12,3,1,-18
O=C(Nc1ccc(-c2cn3c(n2)SCC3)cc1)c1ccc2c(c1)OCO2,-4,-4,/,/,13*,/
O=C(Nc1ccc2c(c1)OCCO2)c1ccc(Cl)c([N+](=O)[O-])c1,6,5,20*,-8,5,-26
